We go through seven molecules from ChEMBL document CHEMBL3400023, “Synthesis and evaluation of novel amide amino-β-lactam derivatives as cholesterol absorption inhibitors” (Bioorg Med Chem, 2015).

Data set [1] in a line: Cytotoxicity against MDCK2 cells expressing human NPC1L1 dosed with micelles after 1 hr. Further details: species or system Canis lupus familiaris. As to conditions: dog, mdck-ii. The method, boiled down:
(§1)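 MDCKII cells (wild type or stably expressing hNPC1L1, G418-maintained) seeded at 2 × 10^5 cells/mL 24 h ahead in DMEM/10% FCS. Cells exposed for 1 h, then viability read by MTT assay.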

A short description of data set [2]: Cytotoxicity against MDCK2 cells dosed with micelles after 1 hr. The conditions noted are these: dog, mdck-ii. Further details: species or system Canis lupus familiaris. The method, boiled down: as §1
For data set [3], the target named is T1, NPC1-like intracellular cholesterol transporter 1 (Homo sapiens) (UniProt Q9UHC9).
T1 sequence (whole entry): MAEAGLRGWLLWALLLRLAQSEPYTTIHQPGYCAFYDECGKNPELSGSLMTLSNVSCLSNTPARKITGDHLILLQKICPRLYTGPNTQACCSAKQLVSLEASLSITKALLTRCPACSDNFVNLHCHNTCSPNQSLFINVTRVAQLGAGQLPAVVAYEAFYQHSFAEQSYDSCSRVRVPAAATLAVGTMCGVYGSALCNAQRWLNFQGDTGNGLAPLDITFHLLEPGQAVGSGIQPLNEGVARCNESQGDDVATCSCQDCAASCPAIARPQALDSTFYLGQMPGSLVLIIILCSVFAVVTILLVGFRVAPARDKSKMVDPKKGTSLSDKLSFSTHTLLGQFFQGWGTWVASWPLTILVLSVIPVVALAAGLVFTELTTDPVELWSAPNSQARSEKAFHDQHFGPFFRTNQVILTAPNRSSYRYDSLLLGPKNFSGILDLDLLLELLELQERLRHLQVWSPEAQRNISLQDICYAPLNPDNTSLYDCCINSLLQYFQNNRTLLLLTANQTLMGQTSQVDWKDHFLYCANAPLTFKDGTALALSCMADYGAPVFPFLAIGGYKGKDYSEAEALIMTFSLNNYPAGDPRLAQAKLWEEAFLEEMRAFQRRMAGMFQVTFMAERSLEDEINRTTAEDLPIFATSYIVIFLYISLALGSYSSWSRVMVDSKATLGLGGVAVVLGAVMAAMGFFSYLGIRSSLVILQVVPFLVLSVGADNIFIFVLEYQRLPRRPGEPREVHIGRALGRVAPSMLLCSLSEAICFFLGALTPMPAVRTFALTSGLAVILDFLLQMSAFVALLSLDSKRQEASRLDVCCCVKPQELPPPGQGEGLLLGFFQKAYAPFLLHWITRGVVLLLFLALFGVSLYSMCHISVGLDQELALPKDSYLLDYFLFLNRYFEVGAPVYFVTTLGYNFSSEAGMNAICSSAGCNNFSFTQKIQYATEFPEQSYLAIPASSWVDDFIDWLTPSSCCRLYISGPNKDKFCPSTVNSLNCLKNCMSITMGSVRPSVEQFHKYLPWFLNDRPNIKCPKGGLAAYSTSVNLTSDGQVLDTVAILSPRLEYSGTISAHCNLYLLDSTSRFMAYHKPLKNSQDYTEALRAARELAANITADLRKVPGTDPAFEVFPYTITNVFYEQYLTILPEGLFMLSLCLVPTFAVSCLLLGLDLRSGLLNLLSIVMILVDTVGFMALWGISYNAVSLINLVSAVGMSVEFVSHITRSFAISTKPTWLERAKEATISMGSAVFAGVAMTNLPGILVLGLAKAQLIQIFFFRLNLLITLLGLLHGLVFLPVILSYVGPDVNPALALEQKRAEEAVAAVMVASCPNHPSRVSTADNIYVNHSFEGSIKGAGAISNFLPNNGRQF
The experiment in a line: Inhibition of human NPC1L1 transfected in MDCK2 cells assessed as [3H]cholesterol uptake at 60 uM after 1 hr by liquid scintillation counting analysis. The class given is cell-based. The conditions noted are these: MDCK-II. The method, boiled down:
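hNPC1L1/MDCKII cells were seeded in DMEM with 5% LPDS 24 h before treatment, then PBS-washed. Cells were exposed for 1 h to micellar medium carrying [3H]cholesterol (0.18 μCi/mL) plus compound (0–200 μM). They were washed with ice-cold 0.2% fatty acid-free BSA and lysed, and lysate counted by scintillation. Counts were normalised to protein (CPM/mg) and expressed as % inhibition versus untreated cells. Duplicates, three independent experiments.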

Molecules are shown by their SMILES.

In the case of `O=C(/C=C/c1ccccc1)N[C@H]1C(=O)N(c2ccc(F)cc2)[C@@H]1c1ccc(O)cc1`, the Activity result in data set [1] and in data set [2] was “Non-toxic” in each case.

Take `O=C(N[C@H]1C(=O)N(c2ccc(F)cc2)[C@@H]1c1ccc(O)cc1)c1ccccc1`: the Activity result in data set [1] and in data set [2] was “Non-toxic” in each case. In addition, in data set [3], the inhibition is 60%.

For the molecule `O=C1[C@H](CC[C@H](O)c2ccc(F)cc2)[C@@H](c2ccc(O)cc2)N1c1ccc(F)cc1` [EZETIMIBE], the Activity entry in data set [1] and in data set [2] was “Non-toxic” throughout. The inhibition in data set [3] is 40%.

Take `O=C(Cc1ccccc1)N[C@H]1C(=O)N(c2ccc(F)cc2)[C@@H]1c1ccc(O)cc1`: the Activity entry in data set [1] and in data set [2] was “Non-toxic” each time.

`O=C(N[C@H]1C(=O)N(c2ccc(F)cc2)[C@@H]1c1ccc(O)cc1)c1ccc(F)cc1`: the Activity entry in data set [1] and in data set [2] was “Non-toxic” throughout. Moreover, the inhibition in data set [3] came out at 60%.

With `O=C(Cc1ccc(F)cc1)N[C@H]1C(=O)N(c2ccc(F)cc2)[C@@H]1c1ccc(O)cc1`, the Activity entry in data set [1] and in data set [2] was “Non-toxic” each time.

Turning to `O=C(/C=C/c1ccc(F)cc1)N[C@H]1C(=O)N(c2ccc(F)cc2)[C@@H]1c1ccc(O)cc1`, the Activity entry in data set [1] and in data set [2] was “Non-toxic” throughout.
